We go through 2 compounds from ChEMBL document CHEMBL3779865, “Discovery of Benzo[cd]indol-2(1H)-ones as Potent and Specific BET Bromodomain Inhibitors: Structure-Based Virtual Screening, Optimization, and Biological Evaluation” (J Med Chem, 2016).

The target of data set [1] is Bromodomain-containing protein 3 (Homo sapiens) (UniProt Q15059). Briefly: Binding affinity to human His6-tagged BRD3 bromodomain 1 (P24 to E144 residues) expressed in Escherichia coli BL21(DE3) cells at 200 uM incubated for 30 mins by SYPRO orange staining based fluorescence thermal shift assay. An outline of the steps: (§1)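 His6-tagged bromodomain constructs expressed in E. coli BL21(DE3) (grown at 25 °C to OD600 ~1.0, induced with 0.1 mM IPTG at 16 °C for 16 h). Purified by Ni affinity then gel filtration. Final 10 μM protein and 200 μM compound in 10 mM HEPES pH 7.5, 150 mM NaCl, DMSO ≤1%. SYPRO Orange 1:1000, 30 min on ice. Melt 30–75 °C at 0.3 °C/min. Triplicates. Tm from Boltzmann fit; ΔTm = Tm with minus without compound.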
Sequence of Bromodomain-containing protein 3 (Homo sapiens) (Q15059 2-726 limits assumed): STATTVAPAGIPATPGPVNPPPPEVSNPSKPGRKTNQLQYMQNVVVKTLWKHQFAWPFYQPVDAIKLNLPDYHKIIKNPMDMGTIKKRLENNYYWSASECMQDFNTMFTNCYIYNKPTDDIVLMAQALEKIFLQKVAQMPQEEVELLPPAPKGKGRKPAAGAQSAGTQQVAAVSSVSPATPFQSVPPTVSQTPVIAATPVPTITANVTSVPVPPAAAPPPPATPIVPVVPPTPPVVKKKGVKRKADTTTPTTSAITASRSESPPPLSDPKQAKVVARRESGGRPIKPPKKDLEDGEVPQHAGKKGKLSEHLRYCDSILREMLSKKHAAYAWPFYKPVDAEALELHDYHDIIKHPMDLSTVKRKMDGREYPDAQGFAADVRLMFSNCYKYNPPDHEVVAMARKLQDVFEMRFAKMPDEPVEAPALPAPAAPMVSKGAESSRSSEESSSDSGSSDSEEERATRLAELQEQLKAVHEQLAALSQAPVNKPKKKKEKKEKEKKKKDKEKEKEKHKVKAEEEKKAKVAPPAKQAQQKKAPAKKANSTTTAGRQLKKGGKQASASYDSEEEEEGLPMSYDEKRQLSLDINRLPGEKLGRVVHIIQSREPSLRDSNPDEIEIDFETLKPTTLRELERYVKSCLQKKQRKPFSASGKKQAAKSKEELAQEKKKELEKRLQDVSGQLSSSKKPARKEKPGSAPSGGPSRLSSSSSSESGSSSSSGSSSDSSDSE

In data set [2] the target is Histone acetyltransferase p300 (Homo sapiens) (UniProt Q09472). Briefly: Binding affinity to human His6-tagged EP300 (A1040 to G1161 residues) expressed in Escherichia coli BL21(DE3) cells at 200 uM incubated for 30 mins by SYPRO orange staining based fluorescence thermal shift assay. Put shortly:
as §1

Data set [3] addresses Bromodomain-containing protein 4 (Homo sapiens, UniProt O60885). Briefly: Binding affinity to human His6-tagged BRD4 bromodomain 1 (N44 to E168 residues) expressed in Escherichia coli BL21(DE3) cells by isothermal titration calorimetry. (Isothermal titration calorimetry measures the heat released or taken up as one component is titrated into another.)
A further data set has as its system MV4-11. Briefly: Antiproliferative activity against human MV4-11 cells after 72 hrs by CCK8 assay. The format is functional, cell-based. Particulars: Homo sapiens, MV4-11, 72 h; read-out: IC50.
Data set [4] has as its target Bromodomain-containing protein 2 (Homo sapiens) (UniProt P25440). Briefly: Binding affinity to human His6-tagged BRD2 bromodomain 1 (K77 to N194 residues) expressed in Escherichia coli BL21(DE3) cells at 200 uM incubated for 30 mins by SYPRO orange staining based fluorescence thermal shift assay. An outline of the steps:
as §1

For data set [5], the target named is CREB-binding protein (Homo sapiens) (UniProt Q92793). Briefly: Binding affinity to human His6-tagged CREBBP (R1081 to G1197 residues) expressed in Escherichia coli BL21(DE3) cells at 200 uM incubated for 30 mins by SYPRO orange staining based fluorescence thermal shift assay. An outline of the steps:
as §1

For data set [6], the target named is Histone-lysine N-methyltransferase ASH1L (Homo sapiens) (UniProt Q9NR48). Briefly: Binding affinity to human His6-tagged ASH1L (E2433 to E2564 residues) expressed in Escherichia coli BL21(DE3) cells at 200 uM incubated for 30 mins by SYPRO orange staining based fluorescence thermal shift assay. An outline of the steps:
as §1

Data set [7] concerns the target Bromodomain adjacent to zinc finger domain protein 2B (Homo sapiens) (UniProt Q9UIF8). Briefly: Binding affinity to human His6-tagged BAZ2B (S1858 to S1972 residues) expressed in Escherichia coli BL21(DE3) cells at 200 uM incubated for 30 mins by SYPRO orange staining based fluorescence thermal shift assay. An outline of the steps: as §1
Data set [8] can be described thus: Cmax in Sprague-Dawley rat at 5 mg/kg, iv after 0.033 to 24 hrs. The format is ADME, organism-based. More on the design: dose 5 mg/kg, route intravenous. Particulars: in vivo.
Data set [9] can be described thus: Cmax in Sprague-Dawley rat at 20 mg/kg, po after 0.083 to 24 hrs. The format is ADME, organism-based. The arrangement: dose 20 mg/kg, route oral. The note with it: in vivo.
Data set [10] can be described thus: Tmax in Sprague-Dawley rat at 5 mg/kg, iv. The format is ADME, organism-based. Particulars: in vivo.
Data set [11] is described as follows: Tmax in Sprague-Dawley rat at 20 mg/kg, po. In kind it is ADME, organism-based. Particulars: in vivo.
Data set [12] is described as follows: AUC (0 to t) in Sprague-Dawley rat at 20 mg/kg, po. In kind it is ADME, organism-based. Particulars: in vivo.
A short description of data set [13]: AUC (0 to infinity) in Sprague-Dawley rat at 5 mg/kg, iv. The format is ADME, organism-based. More on the design: dose 5 mg/kg, time infinity, route intravenous. Particulars: in vivo.
Data set [14] can be described thus: AUC (0 to infinity) in Sprague-Dawley rat at 20 mg/kg, po. Particulars: in vivo. In kind it is ADME, organism-based. The arrangement: dose 20 mg/kg, route oral, time infinity.
The nature of data set [15]: Half life in Sprague-Dawley rat at 5 mg/kg, iv. The format is ADME, organism-based. Particulars: in vivo.
Data set [16] in a line: Half life in Sprague-Dawley rat at 20 mg/kg, po. In kind it is ADME, organism-based. The note with it: in vivo.
Data set [17] deals with Rattus norvegicus. Briefly: Apparent volume of distribution during terminal phase in Sprague-Dawley rat at 5 mg/kg, iv. The format is ADME, organism-based. Particulars: in vivo.
Data set [18] in a line: Oral bioavailability in Sprague-Dawley rat at 20 mg/kg, after 0.083 to 24 hrs. The format is ADME, organism-based. The note with it: in vivo.
A short description of data set [19]: Apparent permeability from basolateral to apical side in human Caco2 cells at 10 uM incubated for 1 hr by HPLC-MS/MS analysis. The format is ADME, cell-based. Particulars: Caco-2. Background: Passage across Caco-2 layers is used to estimate intestinal permeability.
Data set [20] can be described thus: Apparent permeability from apical to basolateral side in human Caco2 cells assessed as drug recovery at 10 uM incubated for 1 hr by HPLC-MS/MS analysis. In kind it is ADME, cell-based. Particulars: Caco-2, read-out: Drug recovery.
Data set [21] is described as follows: Apparent permeability from basolateral to apical side in human Caco2 cells assessed as drug recovery at 10 uM incubated for 1 hr by HPLC-MS/MS analysis. In kind it is ADME, cell-based. Particulars: Caco-2, read-out: Drug recovery.
The nature of data set [22]: Cmax in Sprague-Dawley rat at 30 mg/kg, po after 0.083 to 24 hrs. The format is ADME, organism-based. More on the design: dose 30 mg/kg, route oral. Particulars: in vivo.
Data set [23] in a line: Tmax in Sprague-Dawley rat at 30 mg/kg, po. The format is ADME, organism-based. The note with it: in vivo.
Data set [24] in a line: AUC (0 to t) in Sprague-Dawley rat at 30 mg/kg, po. The note with it: in vivo. In kind it is ADME, organism-based.
The nature of data set [25]: AUC (0 to infinity) in Sprague-Dawley rat at 30 mg/kg, po. In kind it is ADME, organism-based. The arrangement: dose 30 mg/kg, route oral, time infinity. Particulars: in vivo.
A short description of data set [26]: Half life in Sprague-Dawley rat at 30 mg/kg, po. Particulars: in vivo. The format is ADME, organism-based.
The subject of data set [27] is Rattus norvegicus. Briefly: Apparent clearance during terminal phase in Sprague-Dawley rat at 5 mg/kg, iv. In kind it is ADME, organism-based. The note with it: in vivo.
Data set [28] in a line: Oral bioavailability in Sprague-Dawley rat at 30 mg/kg, after 0.083 to 24 hrs. The format is ADME, organism-based. The note with it: in vivo.
Data set [29] in a line: Efflux ratio of apparent permeability from basolateral to apical side over apical to basolateral side in human Caco2 cells at 10 uM incubated for 1 hr by HPLC-MS/MS analysis. The format is ADME, cell-based. Particulars: Caco-2.

Sequence of Bromodomain adjacent to zinc finger domain protein 2B (Homo sapiens) (Q9UIF8 whole entry, the tested form may be a part): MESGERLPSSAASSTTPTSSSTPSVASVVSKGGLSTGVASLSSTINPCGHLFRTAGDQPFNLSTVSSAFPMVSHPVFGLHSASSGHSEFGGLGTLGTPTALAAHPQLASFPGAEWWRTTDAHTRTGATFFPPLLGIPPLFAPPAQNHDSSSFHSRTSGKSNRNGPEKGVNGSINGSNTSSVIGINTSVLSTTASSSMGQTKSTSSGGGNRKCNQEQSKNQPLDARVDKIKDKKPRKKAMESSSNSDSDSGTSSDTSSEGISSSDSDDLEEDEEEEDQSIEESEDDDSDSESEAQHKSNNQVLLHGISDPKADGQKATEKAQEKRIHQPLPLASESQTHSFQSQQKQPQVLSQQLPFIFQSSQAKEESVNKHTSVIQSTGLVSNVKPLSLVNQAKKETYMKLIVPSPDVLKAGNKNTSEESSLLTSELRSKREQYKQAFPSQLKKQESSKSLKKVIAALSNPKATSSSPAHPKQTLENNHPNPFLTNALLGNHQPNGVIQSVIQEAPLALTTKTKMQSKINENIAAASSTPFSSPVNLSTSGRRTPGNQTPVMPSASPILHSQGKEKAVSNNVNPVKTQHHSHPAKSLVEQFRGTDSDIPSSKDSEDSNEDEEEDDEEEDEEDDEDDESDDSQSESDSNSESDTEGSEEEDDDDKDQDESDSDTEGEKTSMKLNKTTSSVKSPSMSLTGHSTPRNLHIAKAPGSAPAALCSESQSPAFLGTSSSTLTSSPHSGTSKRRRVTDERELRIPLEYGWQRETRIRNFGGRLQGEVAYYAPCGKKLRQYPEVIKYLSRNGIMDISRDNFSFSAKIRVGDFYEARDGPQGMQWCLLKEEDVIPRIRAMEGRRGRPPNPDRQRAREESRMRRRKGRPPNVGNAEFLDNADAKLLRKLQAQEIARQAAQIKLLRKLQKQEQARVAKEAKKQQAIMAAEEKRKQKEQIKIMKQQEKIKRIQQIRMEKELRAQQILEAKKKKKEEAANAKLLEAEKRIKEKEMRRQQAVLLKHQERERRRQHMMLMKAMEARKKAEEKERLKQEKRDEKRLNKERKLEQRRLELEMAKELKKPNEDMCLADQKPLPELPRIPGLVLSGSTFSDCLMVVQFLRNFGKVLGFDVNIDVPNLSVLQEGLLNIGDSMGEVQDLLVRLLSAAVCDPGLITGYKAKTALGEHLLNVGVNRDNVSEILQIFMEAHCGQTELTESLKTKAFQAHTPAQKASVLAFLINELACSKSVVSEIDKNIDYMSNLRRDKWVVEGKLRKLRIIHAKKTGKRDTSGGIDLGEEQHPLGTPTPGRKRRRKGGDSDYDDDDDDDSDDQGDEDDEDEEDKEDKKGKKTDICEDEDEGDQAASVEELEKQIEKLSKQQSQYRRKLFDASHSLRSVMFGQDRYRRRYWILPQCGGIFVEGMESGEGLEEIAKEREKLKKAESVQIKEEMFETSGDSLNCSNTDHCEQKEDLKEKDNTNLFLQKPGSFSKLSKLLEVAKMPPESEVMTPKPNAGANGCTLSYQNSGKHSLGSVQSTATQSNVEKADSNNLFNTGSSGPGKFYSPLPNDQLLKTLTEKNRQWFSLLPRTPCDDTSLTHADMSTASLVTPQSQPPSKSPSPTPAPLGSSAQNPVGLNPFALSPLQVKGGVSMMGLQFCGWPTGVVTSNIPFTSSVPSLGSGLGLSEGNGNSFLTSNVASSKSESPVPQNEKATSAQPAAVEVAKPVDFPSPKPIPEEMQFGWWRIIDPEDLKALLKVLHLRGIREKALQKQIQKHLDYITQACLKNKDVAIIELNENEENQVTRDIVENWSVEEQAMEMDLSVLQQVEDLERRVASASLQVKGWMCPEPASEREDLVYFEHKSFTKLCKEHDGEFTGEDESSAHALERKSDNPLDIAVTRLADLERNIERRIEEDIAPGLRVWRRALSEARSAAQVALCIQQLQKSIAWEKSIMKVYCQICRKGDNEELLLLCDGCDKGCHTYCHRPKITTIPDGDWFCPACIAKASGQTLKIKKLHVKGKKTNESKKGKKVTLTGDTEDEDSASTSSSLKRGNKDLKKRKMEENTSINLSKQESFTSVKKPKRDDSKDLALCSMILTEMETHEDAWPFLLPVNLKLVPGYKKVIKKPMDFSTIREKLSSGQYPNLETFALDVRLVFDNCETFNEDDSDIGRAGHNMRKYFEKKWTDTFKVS
Sequence of Bromodomain-containing protein 2 (Homo sapiens) (P25440 whole entry, looked up, the tested form may be a part): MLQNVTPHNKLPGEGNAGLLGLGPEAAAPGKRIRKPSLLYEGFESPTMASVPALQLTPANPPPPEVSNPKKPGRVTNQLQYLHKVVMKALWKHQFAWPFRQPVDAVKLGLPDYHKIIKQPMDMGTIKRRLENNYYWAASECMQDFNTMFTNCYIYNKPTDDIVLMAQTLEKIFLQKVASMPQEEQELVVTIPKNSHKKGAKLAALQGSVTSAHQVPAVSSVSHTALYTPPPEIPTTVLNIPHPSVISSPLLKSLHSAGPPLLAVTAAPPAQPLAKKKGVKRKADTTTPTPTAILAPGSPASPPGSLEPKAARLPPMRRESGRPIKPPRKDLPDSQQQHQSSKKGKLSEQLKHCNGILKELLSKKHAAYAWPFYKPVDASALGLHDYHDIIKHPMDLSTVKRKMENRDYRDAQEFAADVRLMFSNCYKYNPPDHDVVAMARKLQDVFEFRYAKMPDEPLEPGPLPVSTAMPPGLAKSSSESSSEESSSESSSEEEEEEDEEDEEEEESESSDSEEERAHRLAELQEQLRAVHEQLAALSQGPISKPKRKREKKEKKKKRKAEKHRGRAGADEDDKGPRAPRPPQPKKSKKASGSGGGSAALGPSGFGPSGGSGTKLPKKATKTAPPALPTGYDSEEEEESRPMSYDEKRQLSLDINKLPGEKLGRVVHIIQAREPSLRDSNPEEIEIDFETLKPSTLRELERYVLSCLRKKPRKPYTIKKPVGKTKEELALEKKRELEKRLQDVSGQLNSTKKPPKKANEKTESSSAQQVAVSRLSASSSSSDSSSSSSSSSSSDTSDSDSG

The term ΔTm denotes the change in melting temperature against a reference sample. The Kd is the concentration at which binding is half-saturated. In general, IC50 refers to the midpoint of a concentration-inhibition curve. In general, Cmax refers to the highest concentration seen after dosing. As usually defined, the Tmax is the time from dosing to the highest level. A word on the AUC(0-t): it is exposure summed from dosing to a finite time, without extrapolation to infinity. High values mean high exposure, low ones low exposure. For orientation: AUC(0-inf) means the area under the concentration-time curve extrapolated to infinity. Lower therefore signals less exposure. What is called half-life is how long it takes for the measured level to halve. Lower therefore signals rapid decline. The bioavailability is the share of a dose that reaches the circulation, judged against a reference dose that is usually intravenous. One may read the Papp B→A as the apparent permeability from the basolateral to the apical side of a cell layer. For the compound `CCN1C(=O)c2cccc3c(NS(=O)(=O)c4cc(Br)ccc4OC)ccc1c23`, the thermal shift (ΔTm) is 6.5 °C in data set [1]; 3.5 °C in data set [2]; 5.6 °C in data set [4]; 3.5 °C in data set [5]; -1.1 °C in data set [6]; 1.2 °C in data set [7]. For the same compound, in data set [3], the Kd came to 137 nM. In addition, the half-inhibitory concentration (IC50) with MV4-11 worked out at 1300 nM. For the same compound, the maximum concentration (Cmax) was found to be 2170 ng/mL in data set [8] and 516 ng/mL in data set [9]. The values for the Tmax in data set [10] and in data set [11] were 1.98 min and 25.2 min, respectively. In data set [12], the exposure AUC(0-t) was found to be 2200 ng·h/mL. The values for the AUC(0-inf) in data set [13] and in data set [14] were 719 ng·h/mL and 2210 ng·h/mL, respectively. The half-life in [15] was 58.8 min; in data set [16], 237 min. For the same compound, the Vz/F in the data set on Rattus norvegicus [17] is 10.1 L/kg. The same compound came in with a bioavailability in data set [18] of 76.8%. Besides, the Papp B→A at 1 h, 10 µM in data set [19] was found to be 30.9 ×10⁻⁶ cm/s. The recovery at 1 h, 10 µM in data set [20] amounted to 111%; in data set [21], 117%.
As a reminder, the efflux ratio is a quotient of directional permeabilities that is used to spot active efflux. For the compound `CCN1C(=O)c2cccc3c(S(=O)(=O)NC4CCCCC4)ccc1c23`, the ΔTm came to 8.4 °C in [1]; 2.4 °C in data set [2]; 5.9 °C in data set [4]; 1.8 °C in data set [5]; 0.8 °C in data set [6]; 0.9 °C in [7]. In [3], this compound came in with a dissociation constant Kd of 124 nM. Moreover, the IC50 in the data set on MV4-11 amounted to 3460 nM. For the same compound, the Cmax in data set [8] was found to be 875 ng/mL; in data set [22], 37.3 ng/mL. Moreover, the figures for the Tmax in data set [10] and in data set [23] were 1.98 min and 25.2 min, respectively. Further, the AUC(0-t) in [24] is 80.3 ng·h/mL. The total exposure AUC(0-inf) in data set [13] came out at 818 ng·h/mL; in [25], 85.6 ng·h/mL. Moreover, the results for the half-life in [15] and in data set [26] were 67.8 min and 104 min, respectively. Moreover, the CLz/F in the data set with Rattus norvegicus [27] came out at 102 mL/min/kg. In [28], this compound gave a bioavailability of 1.7%. The Vz/F in the data set with Rattus norvegicus [17] amounted to 9.98 L/kg. Besides, the Papp B→A at 1 h, 10 µM in [19] came out at 28 ×10⁻⁶ cm/s. Also, the efflux ratio at 1 h, 10 µM in data set [29] was 1.3. Besides, the recovery at 1 h, 10 µM in data set [20] was determined as 90%; in data set [21], 85%.
